Holding throughout (assay type): functional
Assay [1] deals with Mus musculus. The experiment in a line: Trypanocidal Activity at I.C.E. value 0.74 when administered subcutaneously. The procedure, abridged: (§1)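 Mice, in groups of five per dose, were given a standard inoculum of blood-stage T. rhodesiense that is lethal to all untreated controls, then dosed subcutaneously. Usually 11 dose levels were used (2^n × 0.42 mg/kg).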
The subject of assay [2] is Mus musculus. Description: Trypanocidal Activity at I.C.E. value 0.60 when administered subcutaneously. The procedure, abridged: as §1
In assay [3] the test system is Mus musculus. Description: Trypanocidal Activity at I.C.E. value 0.61 when administered perorally.
Assay [4] deals with Mus musculus. Description: Trypanocidal Activity at I.C.E. value 0.41 when administered subcutaneously. The procedure, abridged: (§2)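 Blood-stage T. rhodesiense infection came from a standard inoculum lethal to all untreated mice. Drug was given by subcutaneous injection to groups of five mice. Survival beyond 30 days counted as cure. […] Sub-curative doses scored 0, and data were normalized at each dose.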

The subject of assay [5] is Mus musculus. Description: Trypanocidal Activity at I.C.E. value 0.57 when administered subcutaneously. The procedure, abridged: as §1
For assay [6], the system named is Mus musculus. Description: Trypanocidal Activity at I.C.E. value 0.40 when administered perorally.
In assay [7] the test system is Mus musculus. Description: Trypanocidal Activity at I.C.E. value 0.18 when administered subcutaneously.
Assay [8] has as its system Mus musculus. The experiment in a line: Trypanocidal Activity at I.C.E. value 0.84 when administered subcutaneously. The procedure, abridged:
as §1

The test system of assay [9] is Mus musculus. The experiment in a line: Trypanocidal Activity at I.C.E. value 0.26 when administered subcutaneously. The procedure, abridged:
as §2

Assay [10] concerns Trypanosoma brucei rhodesiense. Description: In Vitro measurement of inhibition of leucine uptake in cell culture of Trypanosoma rhodesiense. As to conditions: read-out: ID50 (the source's name). The procedure, abridged: (§3)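 Trypanosomes harvested from infected rats, cultured 3 h with several concentrations of drug, usually 0.1–100 µg/mL. Radiolabeled L-leucine uptake measured. ID50 is the concentration in µg/mL giving 50% inhibition of incorporation.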

In assay [11] the test system is Trypanosoma brucei rhodesiense. The experiment in a line: In Vitro measurement of inhibition of thymidine uptake in cell culture of Trypanosoma rhodesiense. Conditions: read-out: ID50 (the source's name). The procedure, abridged: (§4)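 Parasites harvested from infected rats and incubated 3 h across a drug concentration series, usually 0.1–100 µg/mL. Incorporation of radiolabeled thymidine measured. ID50 is the concentration (µg/mL) producing 50% inhibition.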

For assay [12], the system named is Mus musculus. Description: Trypanocidal Activity at I.C.E. value 0.35 when administered perorally.
The test system of assay [13] is Mus musculus. Description: Trypanocidal Activity at I.C.E. value 0.67 when administered subcutaneously. The procedure, abridged: as §1
The test system of assay [14] is Trypanosoma brucei rhodesiense. The experiment in a line: In Vitro measurement of inhibition of Leucine uptake in cell culture of Trypanosoma rhodesiense. As to conditions: read-out: ID50 (the source's name). The procedure, abridged:
as §3

In assay [15] the test system is Trypanosoma brucei rhodesiense. The experiment in a line: In Vitro measurement of inhibition of thymidine uptake in cell culture of Trypanosoma rhodesiense. Conditions: read-out: ID50 (the source's name). The procedure, abridged:
as §4

The test system of assay [16] is Mus musculus. The experiment in a line: Trypanocidal Activity at I.C.E. value 0.63 when administered perorally.
The subject of assay [17] is Mus musculus. The experiment in a line: Trypanocidal Activity at I.C.E. value 0.54 when administered subcutaneously. Put shortly: as §2
The subject of assay [18] is Mus musculus. Description: Trypanocidal Activity at I.C.E. value 0.48 when administered perorally.
Assay [19] has as its system Mus musculus. Description: Trypanocidal Activity at I.C.E. value 0.49 when administered subcutaneously. Put shortly: as §2
Assay [20] deals with Mus musculus. The experiment in a line: Trypanocidal Activity at I.C.E. value 0.17 when administered perorally.
Assay [21] concerns Mus musculus. The experiment in a line: Trypanocidal Activity at I.C.E. value 0.63 when administered subcutaneously. The procedure, abridged: as §1
Assay [22] deals with Mus musculus. Description: Trypanocidal Activity at I.C.E. value 0.24 when administered perorally.
The subject of assay [23] is Mus musculus. Description: Trypanocidal Activity at I.C.E. value 0.17 when administered subcutaneously.
Assay [24] concerns Mus musculus. Description: Trypanocidal Activity at I.C.E. value 0.79 when administered subcutaneously. The procedure, abridged: as §1
Assay [25] deals with Mus musculus. Description: Trypanocidal Activity at I.C.E. value 0.24 when administered subcutaneously. Put shortly:
as §2

Assay [26] concerns Mus musculus. The experiment in a line: Trypanocidal Activity at I.C.E. value 0.06 when administered perorally.
Assay [27] deals with Mus musculus. Description: Trypanocidal Activity at I.C.E. value 0.47 when administered perorally.
Assay [28] concerns Mus musculus. The experiment in a line: Trypanocidal Activity at I.C.E. value 0.48 when administered subcutaneously. The procedure, abridged:
as §2

The test system of assay [29] is Mus musculus. Description: Trypanocidal Activity at I.C.E. value 0.36 when administered subcutaneously.
In assay [30] the test system is Mus musculus. The experiment in a line: Trypanocidal Activity at I.C.E. value 0.10 when administered perorally.
For assay [31], the system named is Mus musculus. The experiment in a line: Trypanocidal Activity at I.C.E. value 0.21 when administered subcutaneously.
In assay [32] the test system is Mus musculus. Description: Trypanocidal Activity at I.C.E. value 0.12 when administered perorally.

SMILES strings stand for the structures.

Consider `C[n+]1c(/C=C/c2ccc(/C=N/NC(=N)N3CCCC3)cc2)cn2ccccc21.Cc1ccc(S(=O)(=O)O)cc1.Cc1ccc(S(=O)(=O)[O-])cc1`, for which, in the assay on Mus musculus [1], the CD50 amounted to 0.8 mg/kg.
Turning to `Br.C[n+]1c(COc2ccc(/C=N/NC3=NCCN3)cc2)cn2ccccc21.[Br-]`, the CD50 in the assay with Mus musculus [2] was found to be 0.8 mg/kg; in the assay on Mus musculus [3] it was 6.6 mg/kg.
In the assay with Mus musculus [4], `Br.Cc1ccc2n(c1)cc(/C=C/c1ccc(/C=N/NC3=NCCCN3)cc1)[n+]2C.[Br-]` registered a CD50 of 1.6 mg/kg.
For `Br.CC/N=C(\NCC)N/N=C/c1ccc(-c2cn3ccccc3[n+]2C)cc1.[Br-]`, the CD50 with Mus musculus [5] is 1.6 mg/kg; with Mus musculus [6], 53 mg/kg.
Turning to `C[n+]1c(-c2ccc(/C=N/Nc3ccccn3)cc2)cn2ccccc21.Cc1ccc(S(=O)(=O)[O-])cc1`, the CD50 in the assay on Mus musculus [7] is 212 mg/kg.
Turning to `Br.Cc1cccc2n1cc(/C=C/c1ccc(/C=N/NC3=NCCCN3)cc1)[n+]2C.[Br-]`, the CD50 in the assay with Mus musculus [8] was determined as 0.4 mg/kg.
Turning to `C[n+]1c(COc2ccc(C(=N)N)cc2)cn2ccccc21.Cl.[Cl-]`, the CD50 in the assay on Mus musculus [9] is 3.3 mg/kg. Besides, the IC50 in [10] is 12 µg/mL; in assay [11], 0.7 µg/mL.
In the case of `Br.CCNC(=N)N/N=C/c1ccc(-c2cn3cc(C)ccc3[n+]2C)cc1.[Br-]`, the figures for the CD50 with Mus musculus [12] and in the assay with Mus musculus [13] were 26 mg/kg and 0.4 mg/kg, respectively.
Take `Br.CNC(=N)N/N=C/c1ccc(-c2cn3ccccc3[n+]2C)cc1.[Br-]`: the IC50 in [14] came out at 0.7 µg/mL; in assay [15], 0.5 µg/mL. This compound also had a CD50 in the assay on Mus musculus [4] of 0.8 mg/kg.
As to `Br.Cn1cc[n+](C)c1/C=C/c1ccc(/C=N/NC2=NCCCN2)cc1.[Br-]`, the CD50 with Mus musculus [16] amounted to 6.6 mg/kg; in the assay on Mus musculus [17], 0.8 mg/kg.
For `Br.Cc1cccc2n1cc(COc1ccc(/C=N/NC(=N)N)cc1)[n+]2C.[Br-]`, the values for the CD50 in the assay with Mus musculus [18] and with Mus musculus [19] were 13 mg/kg and 0.8 mg/kg, respectively.
`Br.CCNC(=N)N/N=C/c1ccc(OCc2n(C)c3ccccc3[n+]2C)cc1.[Br-]`: the CD50 with Mus musculus [2] amounted to 1.6 mg/kg.
As for `CCCCSc1ccc2n(c1)cc(-c1ccc(/C=N/NC(=N)N3CCCC3)cc1)[n+]2C.Cc1ccc(S(=O)(=O)O)cc1.Cc1ccc(S(=O)(=O)[O-])cc1`, the CD50 was found to be 212 mg/kg with Mus musculus [20] and 3.3 mg/kg with Mus musculus [21].
As to `CC(=O)Nc1ccc(-c2cn3ccccc3[n+]2C)cc1.[I-]`, the IC50 in assay [10] and in assay [11] was greater than 10 µg/mL throughout. For the same compound, the CD50 in the assay with Mus musculus [22] stood at 106 mg/kg; with Mus musculus [23] it was 212 mg/kg.
On to `CC(=O)Nc1ccc2n(c1)cc(-c1ccc(/C=N/NC(=N)N)cc1)[n+]2C.Cc1ccc(S(=O)(=O)O)cc1.Cc1ccc(S(=O)(=O)[O-])cc1`, for which the IC50 in assay [10] was greater than 10 µg/mL; in assay [11], 1.5 µg/mL. In the assay with Mus musculus [24], this compound yielded a CD50 of 0.4 mg/kg.
For `Cc1ccc(S(=O)(=O)O)cc1.Cc1ccc(S(=O)(=O)[O-])cc1.Cc1ccc2n(c1)cc(-c1ccc(/C=C/C=N/NC(=N)N)cc1)[n+]2C`, the CD50 is 106 mg/kg with Mus musculus [25] and 424 mg/kg with Mus musculus [26].
For `Br.Cc1ccn2cc(-c3ccc(/C=N/NC(=N)N4CCCC4)cc3)[n+](C)c2c1.[Br-]`, the CD50 is 13 mg/kg in the assay on Mus musculus [27] and 0.1 mg/kg in the assay on Mus musculus [28].
Take `Br.C[n+]1c(COc2ccc(/C=N/NC(=N)N3CCCC3)cc2)cn2ccccc21.[Br-]`: the CD50 in the assay with Mus musculus [29] is 0.8 mg/kg; in the assay on Mus musculus [27] it was 26 mg/kg.
For `Br.CCCCSc1ccc2n(c1)cc(-c1ccc(/C=N/NC(=N)NO)cc1)[n+]2C.[Br-]`, the CD50 turned out to be 0.8 mg/kg in the assay with Mus musculus [8] and 26 mg/kg with Mus musculus [6].
Consider `Br.CCNC(=N)N/N=C/c1ccc(OCc2cccc[n+]2C)cc1.[Br-]`, for which the CD50 with Mus musculus [7] came to 6.6 mg/kg; in the assay with Mus musculus [30] it was 212 mg/kg.
For `Br.C[n+]1ccc(COc2ccc(/C=N/NC3=NCCN3)cc2)cc1.[Br-]`, the CD50 in the assay with Mus musculus [31] was determined as 13 mg/kg; in the assay on Mus musculus [32], 424 mg/kg.

Source of the values: ChEMBL document CHEMBL1124947, “Cationic antiprotozoal drugs. Trypanocidal activity of 2-(4'-formylphenyl)imidazo[1,2-a]pyridinium guanylhydrazones and related derivatives of quaternary heteroaromatic compounds” (J Med Chem, 1990).
